In ChEMBL document CHEMBL1833967, “Bioassay-guided isolation of constituents of Piper sarmentosum using a mitochondrial transmembrane potential assay” (2011) one finds EC50 and ED50 data, which are given here for twelve molecules.

In assay [1] the test system is HT-29. The assay is described as follows: Cytotoxicity against human HT-29 cells after 3 days by sulforhodamine B assay. The class given is functional. The conditions noted are these: read-out: ED50 (the source's name).
For assay [2], the system named is HT-29. The assay is described as follows: Induction of apoptosis in human HT-29 cells assessed reduction of mitochondrial membrane potential after 2 hrs by using JC1 staining by fluorescence cell-based assay. The class given is functional. The conditions noted are these: HT-29, 2 h, read-out: ED50 (the source's name).
The test system of assay [3] is HL-60. The assay is described as follows: Inhibition of chymotrypsin-like activity of purified human 20S proteasome in HL60 cells using N-succinyl-Leu-Leu-Val-Tyr-AMC as substrate pre-incubated for 10 mins by fluorimetric assay. The format is cell-based. In outline:
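Enzyme source was a proteasome fraction isolated from HL-60 human leukemia cells. […] Activity is reported as ED50 in μM.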

pEC50: −log10 of the molar value.

For `COc1cc(O)c2c(c1Cc1ccccc1O)O[C@H](c1ccccc1)CC2=O`, the pEC50 is less than 4.70 in assay [1] (Homo sapiens, HT-29, 72 h) and 4.87 in assay [2]. The molecule also yielded an ED50 in assay [3] of more than 20 µM.

Regarding `COc1c(Cc2ccccc2O)c(O)c2c(c1Cc1ccccc1O)O[C@H](c1ccccc1)CC2=O`, the pEC50 in assay [1] (Homo sapiens, HT-29, 72 h) is less than 4.70; in assay [2], 5.80. In addition, the ED50 in assay [3] amounted to 3.45 µM.

For `CC(C)C[C@H](NC(=O)[C@H](Cc1ccccc1)NC(=O)c1cnccn1)B(O)O` [BORTEZOMIB], the pEC50 in assay [1] (Homo sapiens, HT-29, 72 h) is less than 4.70.

Consider `O=C1C[C@@H](c2ccccc2)Oc2c(Cc3ccccc3O)c(O)c(Cc3ccccc3O)c(O)c21` [DICHAMANETIN], for which, in assay [1], the pEC50 was less than 4.70. In assay [3], this molecule came in with an ED50 of more than 20 µM.

As for `O=C1C[C@@H](c2ccccc2)Oc2cc(O)c(Cc3ccccc3O)c(O)c21` [ISOCHAMANETIN], in assay [1] (Homo sapiens, HT-29, 72 h), the pEC50 is less than 4.70. Further, in assay [3], the ED50 was more than 20 µM.

Take `CC(=O)O[C@H]1C(=O)[C@@]2(C)[C@H]([C@H](OC(=O)c3ccccc3)[C@]3(O)C[C@H](OC(=O)[C@H](O)[C@@H](NC(=O)c4ccccc4)c4ccccc4)C(C)=C1C3(C)C)[C@]1(OC(C)=O)CO[C@@H]1C[C@@H]2O` [PACLITAXEL]: in assay [1] (Homo sapiens, HT-29, 72 h), the pEC50 is 8.22.

Consider `O=C1C[C@@H](c2ccccc2)Oc2cc(O)cc(O)c21` [PINOCEMBRIN], for which the pEC50 in assay [1] (Homo sapiens, HT-29, 72 h) was less than 4.70. Besides, the ED50 in assay [3] worked out at 2.87 µM.

As for `CC(C)CNC(=O)/C=C/C=C/CCCCc1ccc2c(c1)OCO2` [PIPERCALLOSINE], the pEC50 in assay [1] (Homo sapiens, HT-29, 72 h) was less than 4.70; in assay [2], 5.34. This molecule returned an ED50 in assay [3] of more than 20 µM.

For `O=C1C[C@@H](c2ccccc2)Oc2c(Cc3cc(Cc4cc(Cc5ccccc5O)ccc4O)ccc3O)c(O)c(Cc3ccccc3O)c(O)c21` [SARMENTOSUMIN A], the pEC50 in assay [1] (Homo sapiens, HT-29, 72 h) is less than 4.70. Moreover, in assay [3], the ED50 is more than 20 µM.

Regarding `O=C1C[C@@H](c2ccccc2)Oc2c(Cc3ccccc3O)c(O)c(Cc3cc(Cc4cc(Cc5ccccc5O)ccc4O)ccc3O)c(O)c21` [SARMENTOSUMIN B], the pEC50 in assay [1] (Homo sapiens, HT-29, 72 h) was less than 4.70. Moreover, in assay [3], the ED50 is more than 20 µM.

Regarding `O=C1C[C@@H](c2ccccc2)Oc2c(Cc3ccccc3O)c(O)c(Cc3cc(Cc4cc(Cc5cc(Cc6ccccc6O)ccc5O)ccc4O)ccc3O)c(O)c21` [SARMENTOSUMIN C], the pEC50 in assay [1] (Homo sapiens, HT-29, 72 h) was less than 4.70; in assay [2], 5.60. This molecule had an ED50 in assay [3] of more than 20 µM.

As to `O=C1C[C@@H](c2ccccc2)Oc2c(Cc3cc(Cc4ccccc4O)ccc3O)c(O)c(Cc3cc(Cc4cc(Cc5ccccc5O)ccc4O)ccc3O)c(O)c21` [SARMENTOSUMIN D], the pEC50 in assay [1] (Homo sapiens, HT-29, 72 h) is less than 4.70. The same molecule displayed an ED50 in assay [3] of more than 20 µM.
